Bioassay records as filed in PubChem BioAssay.
IDE inh: inhibitors of human insulin-degrading enzyme in cells | P14735 | inhibition, % at 5.59 µM | 0.41% of 320,000 active | HEK cells, FAbetaB cleavage, fluorescence polarization;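 active = percent inhibition above the average of all tested compounds plus 3 SD, set per screening campaign, cut at about 16% in these data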;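 also: IDE supplied by intact live HEK cells; FP after avidin binding of uncleaved biotin substrate so inhibition keeps polarization high; 0% = DMSO wells and 100% = 60 µM reference IDE inhibitor Ii1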
IDE act: IDE (human) activation, cell-based. HEK cells, FAbeta-B cleavage, fluorescence polarization; 0% vehicle, 100% cell-free pure enzyme wells. P14735. activation, % at 5.96 µM. 0.073% of 340,000 active;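 active = activation above the mean of all tested compounds plus 3 SD, set per screening campaign, cut at about 17% in these data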
CSN deneddyl inh: inhibitors of human CSN-mediated cullin deneddylation. 0.38% of 360,000 active. AID 651999. inhibition, % at 12.5 µM. Purified CSN, SCF-Nedd8-OG deneddylation, fluorescence polarization;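 active = pattern-corrected inhibition above about 35%, with an unprinted fluorescence ratio check between 0.5 and 1.5, limit read from the data, passing the limit was not always enough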;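 also: 0% = enzyme with substrate and 100% = substrate without enzyme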
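test system = HEK293T-derived human Csn5 enzyme | amount = 0.24 nM Csn5 enzyme, final concentration | medium = Tris/NaCl/DTT buffer, pH 7.5 | schedule = 90 min reaction at room temperature | signal = FP | evaluation = inhibition of Csn5 cleavage, % | compound dosing = single dose of 12.5 µM compound with 0.25% DMSO | probe or stimulus = 10 nM SCFSkp2-Nedd8OG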
HNF4A DNA FP: change in binding of human HNF4 alpha to DNA; HNF4a-FITC DNA binding, fluorescence polarization, 1 h; activity change, % at 10 µM; 0.3% of 360,000 active; AID 1224865; in the data active = activity change above about 30%, passing the limit was not always enough
Target sequence (P41235 whole entry, looked up): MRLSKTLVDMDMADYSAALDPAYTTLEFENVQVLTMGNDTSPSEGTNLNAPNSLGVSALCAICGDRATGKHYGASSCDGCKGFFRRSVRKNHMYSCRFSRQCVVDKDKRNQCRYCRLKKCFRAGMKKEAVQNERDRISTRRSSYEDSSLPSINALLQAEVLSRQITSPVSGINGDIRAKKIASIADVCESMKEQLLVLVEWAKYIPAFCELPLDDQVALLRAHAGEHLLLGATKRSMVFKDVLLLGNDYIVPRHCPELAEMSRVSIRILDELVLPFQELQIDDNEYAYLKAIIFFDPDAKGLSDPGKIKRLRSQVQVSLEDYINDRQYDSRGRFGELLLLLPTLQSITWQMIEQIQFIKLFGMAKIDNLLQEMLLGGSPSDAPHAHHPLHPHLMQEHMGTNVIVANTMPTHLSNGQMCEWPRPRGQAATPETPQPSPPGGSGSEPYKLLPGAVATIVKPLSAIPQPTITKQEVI
TPT1 inh: C. albicans TPT1 enzyme inhibition | 0.81% of 300,000 active | AID 1962 | recombinant caTPT1, FP RNA substrate dephosphorylation | inhibition, % at 5 µM;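 active = inhibition above the mean of all tested compounds plus 3 SD, set per screening campaign, cut at about 24% in these data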;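 also: plate controls were DMSO alone for no effect and ferristatin control at 100 nM for full effect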
Active calls of the source: *; x = no result shown. Rows were chosen to be rich in hits. Some 1.4% of all compounds tested hit in one or more screens of this group.

SMILES	IDE inh	IDE act	CSN deneddyl inh	HNF4A DNA FP	TPT1 inh
O=c1ccc(-c2ccc(S(=O)(=O)NCc3cccc(Br)c3)s2)n[nH]1	7	5	-4	36*	-2
Cn1c(N)c(C(=O)CSc2nnc(-c3c[nH]c4ccccc34)n2C2CC2)c(=O)[nH]c1=O	-4	3	35*	-2	x
COC(=O)c1ccccc1-c1c2ccc(=N)cc-2oc2cc(N)ccc12	-3	39*	-73	-96	x
COc1ccc(C(=O)/C=C/Nc2ccc([N+](=O)[O-])cc2C)cc1OC	0	-2	46*	37*	12
Cc1ccc(/C=c2\sc3nc(-c4cccs4)nn3c2=O)o1	-3	0	44*	1	9
COC(=O)[C@@]12C[C@@H](CC(=O)N3CCN(C(=O)c4ccco4)CC3)C(=O)N(Cc3cccc4ccccc34)C1=CCC(C)(C)C2	x	x	2	-1	x
Nc1c(C(=O)CSc2nc3ccccc3o2)c(=O)[nH]c(=O)n1C1CC1	3	27*	4	-1	x
CCOc1cc(/C=N/Nc2cc(C)nc(-n3nc(C)cc3C)n2)ccc1O	0	22*	4	-3	-1
Cc1ccc(S(=O)(=O)N2c3ccccc3OC(C(=O)OC(C)(C)C)(C(=O)OC(C)(C)C)C2CC(=O)c2ccccc2)cc1 (stereo not drawn)	x	x	2	2	x
CC(C)(C)OC(=O)CN1C(=O)S/C(=C\c2ccc(-c3cccc(C(=O)O)c3)o2)C1=O	4	x	x	x	5
O=C(CSC1=NNC(c2ccccn2)S1)Nc1ccccc1 (stereo not drawn)	25*	-3	26	-1	-2
O=C(CN1C(=O)CCC1=O)c1ccc(-c2ccccc2)cc1	5	-6	-1	1	-4
O=C(N/N=C\c1cccnc1)c1cc(-c2ccc(Cl)s2)[nH]n1	15	2	39*	8	2
Cc1ccc(N2CCN(C(=O)C(=O)c3ccc4c(c3)OCO4)CC2)cc1	x	x	-3	-3	x
Cc1ccc(C)n1-c1cccc(C(=O)O)c1	10	x	x	x	51*
Cc1ccc2oc(=O)c(/C=C(\O)c3ccco3)nc2c1	-4	3	-3	41*	4
COC(=O)[C@]12CCCCC=C1N(Cc1ccc3c(c1)OCO3)C(=O)[C@H](CC(=O)NCC13CC4CC(CC(C4)C1)C3)C2	x	x	5	-2	x
Cc1cc2sc3nc(=O)n(-c4ccccc4)c(=O)n3c2cc1C	-7	2	-1	3	4
O=C(NNc1cc(N2CCCC2)nc(N2CCCC2)n1)c1ccc([N+](=O)[O-])cc1	-5	6	41*	3	5
COc1ccc2sc(/C=C/c3ccccc3O)[n+](C)c2c1	x	x	127	51*	x
CCOC(=O)c1c(NC(=O)c2cc(-c3ccc(O)cc3)on2)sc(C(C)=O)c1C	2	7	10	154*	2
O=C(CCN1C(=O)/C(=C/c2ccc(Cl)cc2)SC1=S)Nc1cccc(C(=O)O)c1	4	-2	2	3	-1
c1cc2c3c(cccc3c1)NC1(CCCCC1)N2	0	13	3	44*	-2
Cn1nc(-c2ccc(C(=O)Nc3ccc(F)cc3)cc2)c2ccccc2c1=O	4	x	44*	1	-1
CCCCCCCC/C=C\CCCCCCCC(=O)NCCc1ccc(O)c(O)c1	-3	17*	-3	-1	0
SMILES	IDE inh	IDE act	CSN deneddyl inh	HNF4A DNA FP	TPT1 inh
CCCCCC(C)NC(=O)c1cc(S(=O)(=O)N2CCCCC2)ccc1N1CCOCC1 (stereo not drawn)	-5	2	3	-1	x
CCc1nc2ccc(C(=O)NCc3ccc(OC)cc3)cn2c1N(C)CCC(C)C	x	x	6	0	x
Cc1ccc(-c2nc3cccnc3s2)cc1NC(=O)C1c2ccccc2Oc2ccccc21	x	9	36*	40*	x
COc1ccc(-c2c(C#N)c(N)nc3sc(C(=O)c4ccc(C)cc4)c(N)c23)cc1	4	-7	15	75*	8
CC(=NNC1=NCCN1)c1cnn(C2=NCCN2)c1C	x	x	3	2	x
COCCCNc1c2c3c(cccc3[nH]c1=O)C(=O)c1ccccc1-2	-7	33*	-74	-103	-19
CCc1ccc2cc(C)cnc2n1	x	x	-5	-2	x
CCOc1ccc(C2C(C(=O)C3CC3)N3C=C(C#N)C=CC3C2(C#N)C#N)cc1 (stereo not drawn)	7	x	x	x	50*
O=c1c2c(-c3ccccc3)csc2nc2c3ccccc3c(NCCN3CCOCC3)nn12	x	18*	3	20	x
Cc1c(CCOC(=O)C23CC4(C)CC(C)(CC(C)(C4)C2)C3)sc[n+]1CC(=O)c1ccccc1	-5	10	3	81*	1
NS(=O)(=O)c1ccc2nc(NC(=O)Nc3ccc(F)cc3)sc2c1	0	2	23	43*	10
OC[C@H]1O[C@@H](c2nc(-c3ccc(CN4CCOCC4)cc3)no2)[C@H](O)[C@@H](O)[C@H]1O	x	x	0	1	x
COc1ncc(-c2ccc(N3C(c4ccsc4)=Cc4ccc(F)cc4C3CC(C)=O)cc2)cn1 (stereo not drawn)	x	x	-1	2	x
COc1ccc(-c2nc3ccc(N4CCCC4)cc3c(=O)[nH]2)cc1OC	1	-2	113*	7	0
Cc1c(C)n(CC(O)CN2CCCCC2)c2ccccc12 (stereo not drawn)	2	1	-4	2	-4
COc1ccc2c3c(n(C(=O)OC(C)(C)C)c2c1)C1CC=C(COC(C)=O)CN1CC3 (stereo not drawn)	x	x	6	-5	x
O=c1nc(Nc2ccccc2)sc2ccc([N+](=O)[O-])cc12	-2	6	43*	-3	-6
CN(C)/C=C1\C=C2C(=O)c3ccccc3N2C1=O	12	46*	-76	-110	-14
COc1cccc2[nH]c3c(N4CCC(C)CC4)ncnc3c12	2	-1	-4	-4	7
O=C(Nc1ccc(-n2cnnn2)cc1)c1cn2ccccc2n1	-1	-6	46*	21	1
Cc1c(N2C(=O)/C(=C3/C(=O)N(C)c4ccccc43)SC2=S)c(=O)n(-c2ccccc2)n1C	-2	3	0	1	1
CCOc1ccc(C2C(C#N)=C(N)Oc3cc(C)n(CCN4CCOCC4)c(=O)c32)cc1OCC (stereo not drawn)	x	1	-2	2	x
COc1cccc(CNc2ccc3c(c2)ncn3C(C)C)c1OC	-10	20*	6	4	3
Cc1cc(-c2ccc(N=Nc3c(S(=O)(=O)O)cc4cc(S(=O)(=O)O)cc(N)c4c3O)c(C)c2)ccc1N=Nc1c(S(=O)(=O)O)cc2cc(S(=O)(=O)O)cc(N)c2c1O	5	x	x	x	80*
COC(=O)C1=C(O)/C(=C\c2ccc(CNC(=O)C(=O)Nc3ccc(C)cc3)o2)N=C1C	-2	-5	36*	0	-4
CC1(C2CC2)NC(=O)N(CC(=O)Nc2ccc(F)cc2F)C1=O (stereo not drawn)	4	1	2	3	x
Cc1cccc(C(=O)C2CCN(S(=O)(=O)c3cccc(C(=O)O)c3)CC2)c1	x	-3	2	0	x
COc1ccccc1/C=C/C=N/NC(=O)c1ccccn1	0	6	6	5	-1
